Assay results published in ChEMBL document CHEMBL1671843, “Synthesis and SAR of Thiazolylmethylphenyl Glucoside as Novel C-Aryl Glucoside SGLT2 Inhibitors” (ACS Med Chem Lett, 2011).
pIC50: −log10 of the molar value.

Tests used:
[1] = target: T1, Sodium/glucose cotransporter 2 (Homo sapiens, UniProt P31639); assay: Inhibition of human SGLT2 expressed in CHO cells assessed as [14C]-alpha-methyl-D-glucopyranoside uptake after 2 hrs by liquid scintillation counting; format: cell-based
T1 sequence (P31639 whole entry): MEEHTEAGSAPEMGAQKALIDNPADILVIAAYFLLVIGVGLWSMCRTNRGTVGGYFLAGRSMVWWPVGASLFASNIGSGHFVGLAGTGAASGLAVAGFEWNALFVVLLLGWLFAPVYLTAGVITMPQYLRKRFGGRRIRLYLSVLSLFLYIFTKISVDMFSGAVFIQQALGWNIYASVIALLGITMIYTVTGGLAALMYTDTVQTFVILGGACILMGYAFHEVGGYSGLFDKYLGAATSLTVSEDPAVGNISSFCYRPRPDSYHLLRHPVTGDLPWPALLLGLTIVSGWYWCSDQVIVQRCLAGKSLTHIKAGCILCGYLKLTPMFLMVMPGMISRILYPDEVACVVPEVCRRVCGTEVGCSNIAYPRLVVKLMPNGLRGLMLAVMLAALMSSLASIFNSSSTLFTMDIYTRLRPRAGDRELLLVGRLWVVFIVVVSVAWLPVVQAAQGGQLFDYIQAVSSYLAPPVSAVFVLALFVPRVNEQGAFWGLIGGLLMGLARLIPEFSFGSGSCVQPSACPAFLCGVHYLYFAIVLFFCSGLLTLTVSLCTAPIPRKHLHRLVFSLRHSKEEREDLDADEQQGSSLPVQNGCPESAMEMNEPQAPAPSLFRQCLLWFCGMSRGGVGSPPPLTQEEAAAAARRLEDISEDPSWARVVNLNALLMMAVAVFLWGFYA
How it was run: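 Sodium-dependent glucose transport assay against hSGLT2. IC50 was fitted by nonlinear regression. Values are from single determinations.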

[2] = system: Rattus norvegicus; assay: Antidiabetic activity in Sprague-Dawley rat assessed as increase of urinary glucose excretion at 1 mg/kg, po relative to control; format: functional, Urine
How it was run: (§1)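 Normal Sprague-Dawley rats received a single oral dose of 1 or 10 mg/kg. Urinary glucose excretion was measured and expressed as fold elevation in glucose disposal over vehicle-treated controls. Values are means ± SEM, compared with vehicle by one-way ANOVA with Dunnett's post hoc test. Urine volume was also recorded.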

[3] = system: Rattus norvegicus; assay: Antidiabetic activity in Sprague-Dawley rat assessed as increase of urine volume at 10 mg/kg, po relative to control; format: functional
How it was run: (§2)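 Normal Sprague-Dawley rats given a single oral dose (1 or 10 mg/kg) against vehicle controls. Urinary glucose excretion and urine volume were measured and expressed as fold over vehicle. Data are means ± SEM, compared to vehicle by one-way ANOVA with Dunnett's post hoc test.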

[4] = system: Rattus norvegicus; assay: Antidiabetic activity in Sprague-Dawley rat assessed as increase of urinary glucose excretion at 10 mg/kg, po relative to control; format: functional, Urine; how it was run: as §1
[5] = Oral bioavailability in Sprague-Dawley rat at 5 mg/kg; format: ADME, organism-based; details: in vivo
How it was run: (§3)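 Male Sprague-Dawley rats dosed orally at 5 mg/kg. Measured Cmax with time to Cmax, elimination half-life and oral bioavailability (F).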

[6] = Cmax in Sprague-Dawley rat at 5 mg/kg, po after 0.38 hrs; format: ADME, organism-based; parameters: dose 5 mg/kg, route oral; details: in vivo; how it was run: as §3
[7] = Elimination half life in Sprague-Dawley rat at 5 mg/kg, po; format: ADME, organism-based; parameters: dose 5 mg/kg, route oral; details: in vivo; how it was run: as §3
[8] = system: Rattus norvegicus; assay: Antidiabetic activity in Sprague-Dawley rat assessed as increase of urine volume at 1 mg/kg, po relative to control; format: functional; how it was run: as §2
[9] = system: Rattus norvegicus; assay: Antidiabetic activity in Sprague-Dawley rat assessed as increase of glucose disposal at 1 mg/kg, po relative to control; format: functional; how it was run: as §2
[10] = system: Rattus norvegicus; assay: Antidiabetic activity in Sprague-Dawley rat assessed as increase of glucose disposal at 10 mg/kg, po relative to control; format: functional; how it was run: as §2

pIC50 [1]	Structure (SMILES)	other results
7.91	CCCCCCCc1cnc(Cc2cc([C@@H]3O[C@H](CO)[C@@H](O)[C@H](O)[C@H]3O)ccc2Cl)s1	–
9.14	OC[C@H]1O[C@@H](c2ccc(Cl)c(Cc3ncc(-c4ccco4)s3)c2)[C@H](O)[C@@H](O)[C@@H]1O	fold change (FC) [2]: 230; fold change (FC) [3]: 3.7; fold change (FC) [4]: 700; bioavailability [5]: 20.6%
8.50	OC[C@H]1O[C@@H](c2ccc(Cl)c(Cc3ncc(-c4nccs4)s3)c2)[C@H](O)[C@@H](O)[C@@H]1O	–
8.03	OC[C@H]1O[C@@H](c2ccc(Cl)c(Cc3ncc(-c4ccc(-c5ccccc5)cc4)s3)c2)[C@H](O)[C@@H](O)[C@@H]1O	–
7.84	OC[C@H]1O[C@@H](c2ccc(C(F)(F)F)c(Cc3ncc(-c4ccsc4)s3)c2)[C@H](O)[C@@H](O)[C@@H]1O	–
8.95	OC[C@H]1O[C@@H](c2ccc(Cl)c(Cc3cnc(-c4ccsc4)s3)c2)[C@H](O)[C@@H](O)[C@@H]1O	–
< 5.00	O=C(O)c1cnc(Cc2cc([C@@H]3O[C@H](CO)[C@@H](O)[C@H](O)[C@H]3O)ccc2Cl)s1	–
8.13	OC[C@H]1O[C@@H](c2ccc(F)c(Cc3ncc(-c4ccsc4)s3)c2)[C@H](O)[C@@H](O)[C@@H]1O	–

Continued, compound first:

Structure (SMILES)	pIC50 [1]	other results
OC[C@H]1O[C@@H](c2ccc(Br)c(Cc3ncc(-c4ccsc4)s3)c2)[C@H](O)[C@@H](O)[C@@H]1O	8.20	–
OC[C@H]1O[C@@H](c2ccc(Cl)c(Cc3ncc(-c4ccccc4)s3)c2)[C@H](O)[C@@H](O)[C@@H]1O	7.88	–
N#Cc1ccc([C@@H]2O[C@H](CO)[C@@H](O)[C@H](O)[C@H]2O)cc1Cc1ncc(-c2ccsc2)s1	6.85	–
OC[C@H]1O[C@@H](c2ccc(Cl)c(Cc3ncc(-c4ccoc4)s3)c2)[C@H](O)[C@@H](O)[C@@H]1O	8.80	–
OC[C@H]1O[C@@H](c2ccc(Cl)c(Cc3ncc(-c4ccsc4)s3)c2)[C@H](O)[C@@H](O)[C@@H]1O	9.11	Cmax [6]: 1540 ng/mL; half-life [7]: 2.51 h; fold change (FC) [8]: 2.5; fold change (FC) [3]: 4.2; fold change (FC) [9]: 160; bioavailability [5]: 15%; fold change (FC) [10]: 730
CCOc1ccc(Cc2cc([C@@H]3O[C@H](CO)[C@@H](O)[C@H](O)[C@H]3O)ccc2Cl)cc1 [DAPAGLIFLOZIN]	–	fold change (FC) [8]: 5.7; bioavailability [5]: 88%
OC[C@H]1O[C@@H](c2ccc(Cl)c(Cc3ncc(-c4cccs4)s3)c2)[C@H](O)[C@@H](O)[C@@H]1O	8.94	–
CCCCOc1cnc(Cc2cc([C@@H]3O[C@H](CO)[C@@H](O)[C@H](O)[C@H]3O)ccc2Cl)s1	7.71	–
